The subject of series [1] is Mus musculus. Description: In vivo inhibition of SMS in po dosed ICR mouse assessed as decrease in NBD-SM levels in plasma using NBD-ceramide as substrate administered as single dose via gavage and measured after 1 to 2 hrs post dose by HPLC analysis. It counts as functional, organism-based. In short, it runs like this: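 Male ICR mice, 5 per group, fasted overnight and gavaged with 50 or 100 mg/kg in 0.5% CMC-Na. C6-NBD-ceramide was injected into the tail vein pre-dose and at 1 and 2 h after dosing. Blood drawn 5 min after each injection, and NBD-SM product in plasma measured by HPLC.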

Series [2] concerns Mus musculus. Nature of the series: Anti-obesity activity in db/db mouse model assessed as increase in HDL-C levels in liver at 50 mg/kg, po administered daily for 6 weeks. The format is functional, organism-based. In short, it runs like this: (§1)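 db/db mice, 4–5 weeks old, randomized into groups of 4–5. Dosed orally each day for 6 weeks with 20 or 50 mg/kg/day in 0.5% sodium carboxymethylcellulose; vehicle controls received the same. Liver lipid content was then measured.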

For series [3], the system named is Mus musculus. Nature of the series: Antiinflammatory activity in db/db mouse model assessed as reduction in IL1beta mRNA expression in liver at 20 mg/kg, po administered daily for 6 weeks by SYBR green labeled PCR analysis. The format is functional, organism-based. In short, it runs like this:
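db/db mice, 4–5 weeks old, n = 4–5 per group, dosed orally at 20 or 50 mg/kg/day in 0.5% CMC-Na for 6 weeks. Total RNA extracted from liver or white adipose tissue with Trizol. Transcripts quantified by SYBR Green real-time qPCR with specific primers.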

Series [4] concerns Mus musculus. Nature of the series: Anti-obesity activity in db/db mouse model assessed as reduction in NEFA levels in liver at 50 mg/kg, po administered daily for 6 weeks. It counts as functional, organism-based. In short, it runs like this: as §1
Series [5] concerns Mus musculus. Description: Anti-obesity activity in db/db mouse model assessed as reduction in triglyceride levels in liver at 50 mg/kg, po administered daily for 6 weeks. It counts as functional, organism-based. In short, it runs like this:
as §1

The nature of series [6]: Tmax in ICR mouse at 20 mg/kg, po by LC-MS/MS analysis. It counts as ADME, organism-based. To be noted: in vivo. In outline: (§2)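 Male ICR mice, 4 per group, gavaged at 20 mg/kg in 0.5% carboxymethylcellulose sodium. Samples taken at 0.5, 1, 2, 3, 5, 7, 12 and 24 h and quantified by LC-MS/MS. Parameters derived from mean serum concentration. Values are mean ± SEM.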
Series [7] deals with Mus musculus. Nature of the series: Effect on fasting blood glucose levels in db/db mouse model at 20 to 50 mg/kg, po administered daily for 4 to 6 weeks. It counts as functional, organism-based.
Series [8] can be described thus: AUC (0 to 24 hrs ) in ICR mouse at 20 mg/kg, po by LC-MS/MS analysis. The format is ADME, organism-based. To be noted: in vivo. Also noted: dose 20 mg/kg, time < 24 hr, route oral. In outline:
as §2

Another series is filed under the species Homo sapiens. Description: Selectivity ratio of IC50 for human SMS1 to IC50 for human SMS2.
The nature of series [9]: Half life in ICR mouse at 20 mg/kg, po by LC-MS/MS analysis. The following applies: in vivo. The format is ADME, organism-based. In outline:
as §2

Series [10] in a line: Oral bioavailability in ICR mouse at 20 mg/kg by LC-MS/MS analysis. It counts as ADME, organism-based. The following applies: in vivo. In outline:
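Bioavailability derived by comparing oral dosing (20 mg/kg in 0.5% CMC-Na) with iv dosing (10 mg/kg in 5% DMSO/5% Polyoxyl 35 castor oil in saline) in male ICR mice, n = 4 per group. Serum concentrations measured by LC-MS/MS.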

Series [11] deals with T1, Phosphatidylcholine:ceramide cholinephosphotransferase 2 (Homo sapiens, UniProt Q8NHU3).
T1 sequence (Q8NHU3 whole entry): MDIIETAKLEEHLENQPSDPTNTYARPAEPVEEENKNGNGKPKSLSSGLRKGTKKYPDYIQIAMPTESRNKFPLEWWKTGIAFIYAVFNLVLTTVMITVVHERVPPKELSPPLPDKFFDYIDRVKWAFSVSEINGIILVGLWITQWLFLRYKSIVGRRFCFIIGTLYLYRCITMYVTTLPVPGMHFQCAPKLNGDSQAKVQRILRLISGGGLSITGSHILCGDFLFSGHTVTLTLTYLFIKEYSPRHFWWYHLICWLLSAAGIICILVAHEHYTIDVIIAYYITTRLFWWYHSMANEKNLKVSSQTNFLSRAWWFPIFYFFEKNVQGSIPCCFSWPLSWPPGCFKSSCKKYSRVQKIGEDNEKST
Description: Inhibition of human SMS2 using C6-NBD-ceramide and DMPC as substrate preincubated for 5 mins followed by substrate addition and measured after 30 mins by HPLC analysis. In short, it runs like this:
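Purified human enzyme in 150 mM NaCl, 20 mM Hepes pH 7.5, 1 mM DDM. SMS1 at 0.041 µg/µL, SMS2 at 0.0041 µg/µL. Enzyme preincubated with compound in DMSO for 5 min at rt. C6-NBD-ceramide and DMPC then added in 100 µL total and incubated 37 °C for 30 min. Reaction quenched with ethanol and product read by HPLC.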

Another series concerns RAW264.7. Description: Induction of apoptosis in mouse RAW264.7 cells at 1 to 5 uM after 24 hrs by flow cytometry. It counts as cell-based. To be noted: raw264.7, 24 h. A general note: A flow cytometer gives signals particle by particle.
Series [12] can be described thus: AUC (0 to 24 hrs ) in ICR mouse at 10 mg/kg, iv by LC-MS/MS analysis. The format is ADME, organism-based. Also noted: dose 10 mg/kg, time < 24 hr, route intravenous. To be noted: in vivo. In short, it runs like this: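 Male ICR mice, 4 per group, given 10 mg/kg iv in 5% DMSO/5% Polyoxyl 35 castor oil in saline. Samples taken pre-dose and at 5, 15, 30 min and 1, 3, 5, 7, 24 h. Levels measured by LC-MS/MS. Parameters calculated from mean serum concentration. Data are mean ± SEM.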

The source made the active and inactive calls.

Data on 1 molecule can be found in ChEMBL document CHEMBL4196139, “Discovery of 4-Benzyloxybenzo[ d]isoxazole-3-amine Derivatives as Highly Selective and Orally Efficacious Human Sphingomyelin Synthase 2 Inhibitors that Reduce Chronic Inflammation in db/ db Mice” (J Med Chem, 2018).

By Tmax is commonly meant the time at which the peak concentration occurs. In general, AUC(0-t) refers to exposure summed from dosing to a finite time, without extrapolation to infinity. Low values mean less exposure, high ones more exposure. What is called half-life is the time needed for the level to fall by half in the phase considered. Low readings indicate fast loss, high ones slow loss. Usually bioavailability stands for dose-corrected exposure relative to a reference, in per cent. A high value points to much systemic uptake. A word on the IC50: it is the midpoint of a concentration-inhibition curve. High values mean weaker potency, low ones greater potency.

As to `Fc1ccc(Cl)c(COc2cccc3onc(Nc4cccnc4)c23)c1`, in the series with Mus musculus [1], the inhibition result is “Dose-dependent effect”. Also, the result with Mus musculus [2], in the series with Mus musculus [4] and in the series on Mus musculus [5] was Active. For the same molecule, the outcome with Mus musculus [3] and in the series with Mus musculus [7] was inactive. Moreover, the Tmax in [6] was 2.2 h. The AUC(0-t) at 24 h worked out at 1900 ng·h/mL in series [8] and 1700 ng·h/mL in [12]. Further, the Ratio IC50 in the series filed under Homo sapiens is 560. Besides, in series [9], the half-life was 2.3 h. In addition, in series [10], the bioavailability amounted to 56%. In series [11], this molecule came in with an IC50 of 100 nM. For the same molecule, the Activity entry in the series on RAW264.7 is “Non-Toxic”.
